Laboratory results from the RNAGym collection of RNA variant scans (doi:10.1126/science.aae0568).
Variants at the floor of the assay were thinned out.

B1: tRNA (parent)
chain: GUUCCGUUGGCGUAAUGGUAACGCGUCUCCCUCCUAAGGAGAAGACUGCGGGUUCGAGUCCCGUACGGAACG

Variants of: B1
Assay: yeast fitness relative to wild type (ratio to wild type); higher = fitter; tRNA-Arg(CCU), competitive growth, 37 C, YPD
Procedure, shortened: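 Amplicons of the tRNA-Arg(CCU) gene were sequenced, 100-nucleotide paired-end, from the start population and from each end population of a pooled yeast competition. The competition, in six parallel replicates, lasted 24 hours in YPD at 37°C. Fitness relative to wild type was calculated from changes in genotype frequencies. Genotypes had to have ≥ 100 starting reads, and estimates < 0.5 were set to 0.5.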
With U8G C24G G41A A69U the yeast fitness was ≤ 0.5.
With G9A A14C G38C G68A the yeast fitness was ≤ 0.5.
For G9A A43G U59A A69G, the yeast fitness was ≤ 0.5.
For U8G C24G C33G A36U C49G C62G C66G A69C, the yeast fitness was 0.602.
For G9A A20U C22G, the yeast fitness was 0.53.
With U8G A40U G52A A69U the yeast fitness was ≤ 0.5.
G9A C11G C55G G63C G67C showed a yeast fitness of 0.578.
For G9A A21C C27A A37G A45C, the yeast fitness was ≤ 0.5.
In the case of U8G U13C A36C U53C, the yeast fitness is reported as ≤ 0.5.
For U8C U28A A37G G41C, the yeast fitness was ≤ 0.5.
With U8G U35G A70C the yeast fitness was 0.536.
In the case of G9A C22A A37U C55G, the yeast fitness is reported as ≤ 0.5.
Work on U8C U19G C22U C31U A40U G67A yielded a yeast fitness of 0.53.
With U8C U13A C22G C24G A36U A40C G51C the yeast fitness was ≤ 0.5.
With G9A C29U C46U G67C the yeast fitness was 0.583.
With G9A A14C U32A A70G the yeast fitness was ≤ 0.5.
With U8C U26C A37U A57G the yeast fitness was ≤ 0.5.
In the case of G9A A42U, the yeast fitness is reported as 0.87.
Work on G9A A42G yielded a yeast fitness of 0.96.
G9A A42C showed a yeast fitness of 0.855.
In the case of U8C G17A G41C U64A A65C, the yeast fitness is reported as ≤ 0.5.
For U8C U13C U47C A65G, the yeast fitness was ≤ 0.5.
For G9A C24A G38A, the yeast fitness was ≤ 0.5.
With G9A A14G C29U U32A A43U the yeast fitness was ≤ 0.5.
Work on G9A A14G C22U C31A C34U A36C A45C C61U U64A yielded a yeast fitness of 0.546.
In the case of G9A A20U C34G A42U G68C, the yeast fitness is reported as ≤ 0.5.
For U8G A20G G58U A65G G67A, the yeast fitness was ≤ 0.5.
In the case of G9A A40C C49U, the yeast fitness is reported as 0.713.
U8C U13A U32C A69U showed a yeast fitness of 0.677.
G9A C24U U26G showed a yeast fitness of 0.569.
Work on G9A C29G G44A yielded a yeast fitness of 0.614.
In the case of U8C G44C C60G, the yeast fitness is reported as 0.53.
With G9A A21U G48C C55A C66G G67C the yeast fitness was ≤ 0.5.
In the case of G9A C22A A57G, the yeast fitness is reported as 0.628.
For U8G A14C G17C C61G, the yeast fitness was ≤ 0.5.
With U8G U26C C60U the yeast fitness was ≤ 0.5.
In the case of U8G C11A C24A C29A C34U C61G A65C, the yeast fitness is reported as ≤ 0.5.
With U8C G25C C33A the yeast fitness was ≤ 0.5.
In the case of G9A C24A A36C A37G C49A, the yeast fitness is reported as ≤ 0.5.
In the case of G9A C22A C55U, the yeast fitness is reported as 0.626.
In the case of U8G G38A G68U, the yeast fitness is reported as ≤ 0.5.
With U8G U35A the yeast fitness was ≤ 0.5.
With G9A C22U C30G C61U A70U the yeast fitness was ≤ 0.5.
Variant G9A A65G G68C has a yeast fitness of 0.594.
With U8G A21U C27G A65C the yeast fitness was ≤ 0.5.
Work on G9A C22U C30U yielded a yeast fitness of 0.519.
With U8C U13A C29A C31G the yeast fitness was ≤ 0.5.
With U8G C34G the yeast fitness was ≤ 0.5.
Work on G9A A15G yielded a yeast fitness of 0.884.
With G9A C11G C24G C27A U28C A65U the yeast fitness was ≤ 0.5.
Variant G9A A45C C49U has a yeast fitness of 0.643.
For G9A C11A C22G U35C, the yeast fitness was ≤ 0.5.
For U8G G10C U19A C22U C55G, the yeast fitness was ≤ 0.5.
For U8G U28A C34A C66A, the yeast fitness was ≤ 0.5.
In the case of U8C U13A C22A A42U, the yeast fitness is reported as ≤ 0.5.
In the case of G9A C24U A65C, the yeast fitness is reported as 0.536.
For G9A A36C A40C A45C, the yeast fitness was ≤ 0.5.
Work on G9A A40C A70U yielded a yeast fitness of 0.74.
For G9A C11G G50A G51A, the yeast fitness was ≤ 0.5.
With U8G A15U A20C A69C the yeast fitness was ≤ 0.5.
With G9A A42G C62A the yeast fitness was ≤ 0.5.
With U8G G51A the yeast fitness was ≤ 0.5.
With U8G A14G A21G C27A U35A C62A A65C the yeast fitness was ≤ 0.5.
In the case of U8G A14U U16C A40U G48C, the yeast fitness is reported as ≤ 0.5.
With U8G C24G U59A C60A the yeast fitness was ≤ 0.5.
With U8G C29U G50C U59A the yeast fitness was ≤ 0.5.
With U8G C60G the yeast fitness was ≤ 0.5.
With G9A A21U C24G U28A C60G A70C the yeast fitness was ≤ 0.5.
For U8G A21G G23A U64C, the yeast fitness was ≤ 0.5.
Work on U8C U28A yielded a yeast fitness of 0.901.
With U8G C34U C66G the yeast fitness was ≤ 0.5.
For G9A C22G C31U A65C C66A, the yeast fitness was ≤ 0.5.
For U8G G12A U32A G50C G52C C55U, the yeast fitness was ≤ 0.5.
In the case of U8G C62G, the yeast fitness is reported as 0.533.
With U8C G17C G58C the yeast fitness was ≤ 0.5.
In the case of U8G C60G C61A, the yeast fitness is reported as 0.597.
For U8G U26A A40G A43C C55G C60A, the yeast fitness was ≤ 0.5.
Work on G9A A36U G39A yielded a yeast fitness of 0.535.
For G9A C11U A36C A57G G68C, the yeast fitness was ≤ 0.5.
With G9A A14U A21U A65G the yeast fitness was 0.556.
Variant G9A C11U G67C has a yeast fitness of 0.697.
With G9A C27G A37G U53A the yeast fitness was ≤ 0.5.
For U8G A21C G50A G56A, the yeast fitness was ≤ 0.5.
For U8C G23A C30U C55A, the yeast fitness was ≤ 0.5.
With U8G G10C U13G C29A C34G A43C C60G the yeast fitness was ≤ 0.5.
For U8C U16C A21C C49A G58A C66U G68A, the yeast fitness was ≤ 0.5.
For G9A A14U C29G C34A U54A, the yeast fitness was ≤ 0.5.
In the case of G9A C30G G68U, the yeast fitness is reported as ≤ 0.5.
For G9A C29A G50A A69C, the yeast fitness was ≤ 0.5.
For G9A A45U G48A G56A, the yeast fitness was 0.701.
For U8C G48A, the yeast fitness was 0.899.
In the case of U8G C29A A37U C49A, the yeast fitness is reported as ≤ 0.5.
For G9A A36U G51A C61G, the yeast fitness was ≤ 0.5.
For U8G C22G G48A C60A U64C A69C, the yeast fitness was 0.561.
For G9A A15U A20G G44C C61U, the yeast fitness was ≤ 0.5.
In the case of U8G C62U U64A G67C, the yeast fitness is reported as 0.603.
With U8G C24A C30G A40G U47G C55U the yeast fitness was 0.512.
For G9A A21G C33A C62U G63C A70C, the yeast fitness was ≤ 0.5.
With G9A A36U G39A G52C the yeast fitness was ≤ 0.5.
In the case of U8G A21U C62U, the yeast fitness is reported as ≤ 0.5.
In the case of G9A C24G, the yeast fitness is reported as 0.594.
G9A C24U gave a yeast fitness of 0.997.
With G9A C30A G39A U47A G63C the yeast fitness was ≤ 0.5.
For G9A A37C C62G, the yeast fitness was ≤ 0.5.
For G9A C22U, the yeast fitness was 1.04.
For G9A C22G, the yeast fitness was 0.869.
In the case of G9A C22A, the yeast fitness is reported as 0.919.
For U8C U16C, the yeast fitness was 0.861.
In the case of G9A C24A U59A, the yeast fitness is reported as ≤ 0.5.
In the case of U8C U16C C61G A69C, the yeast fitness is reported as ≤ 0.5.
In the case of U8G G17A C24G G58C, the yeast fitness is reported as ≤ 0.5.
In the case of G9A C29U U47A A65U, the yeast fitness is reported as ≤ 0.5.
Work on U8C G18A A45U G67C yielded a yeast fitness of 0.552.
In the case of U8G U26A G52A, the yeast fitness is reported as 0.59.
U8G gave a yeast fitness of 0.711.
In the case of U8C G48C G63C A70C, the yeast fitness is reported as ≤ 0.5.
In the case of U8C G38C C49U C62U A69U, the yeast fitness is reported as 0.568.
In the case of G9A A20G U59A C66G, the yeast fitness is reported as ≤ 0.5.
With U8C U16C A69C the yeast fitness was 0.709.
U8G G48A gave a yeast fitness of 0.531.
In the case of G9A A21U A36G A40C, the yeast fitness is reported as ≤ 0.5.
In the case of G9A C11G C24G U32A G58C, the yeast fitness is reported as ≤ 0.5.
G9A A21G U59A gave a yeast fitness of 0.731.
For G9A C29G U53G, the yeast fitness was ≤ 0.5.
In the case of G9A C11U A36C C49G U53G, the yeast fitness is reported as ≤ 0.5.
G9A C22A C61U showed a yeast fitness of 0.622.
In the case of U8C G39C U47C C60A C61G A69U, the yeast fitness is reported as ≤ 0.5.
For U8G U35A A70U, the yeast fitness was ≤ 0.5.
For U8G A43C G51A, the yeast fitness was ≤ 0.5.
U8C U54G U64A gave a yeast fitness of 0.543.
In the case of U8G U28A C34G G39C A57G C66U, the yeast fitness is reported as ≤ 0.5.
For G9A C24U C30U U32G A65C C66G, the yeast fitness was ≤ 0.5.
With U8G G10A the yeast fitness was ≤ 0.5.
With U8G G17A G56C the yeast fitness was ≤ 0.5.
In the case of U8C G18C A21C C61U C66U, the yeast fitness is reported as ≤ 0.5.
For U8G G12A A37C A43U C66A A70C, the yeast fitness was 0.597.
With U8C U32C G44A G56A the yeast fitness was ≤ 0.5.
With U8G C55U the yeast fitness was 0.569.
In the case of G9A A20U C66U, the yeast fitness is reported as 0.529.
G9A C24G C34G A69U gave a yeast fitness of 0.533.
For U8C U28C C30G C31G A65C, the yeast fitness was ≤ 0.5.
In the case of U8G C55A C66U, the yeast fitness is reported as ≤ 0.5.
Work on U8G A45C yielded a yeast fitness of 0.537.
With U8G A45G the yeast fitness was 0.632.
In the case of G9A C30G C31G U32A C66U, the yeast fitness is reported as ≤ 0.5.
In the case of G9A C24G C27U G44C C61G, the yeast fitness is reported as ≤ 0.5.
For U8C G48C G52A C66A, the yeast fitness was ≤ 0.5.
With G9A C22U U26A A43U A65U the yeast fitness was ≤ 0.5.
For U8C U19A C31A G41C A45G G50C C62U, the yeast fitness was ≤ 0.5.
In the case of G9A A15G A43G C49G U53G, the yeast fitness is reported as 0.553.
With U8G G9C G68A the yeast fitness was ≤ 0.5.
For G9A A37C A65C, the yeast fitness was 0.56.
U8G C11U gave a yeast fitness of 0.646.
For U8G C27A C61A, the yeast fitness was ≤ 0.5.
In the case of U8C G51A C62A, the yeast fitness is reported as ≤ 0.5.
In the case of U8C G18C C27A C33U A65C A69C, the yeast fitness is reported as ≤ 0.5.
For U8G A14U A15U A20C C60U A69C, the yeast fitness was ≤ 0.5.
For U8C U16A A21U C24G G48C, the yeast fitness was ≤ 0.5.
For U8G U35A G41A U54A C55U, the yeast fitness was ≤ 0.5.
In the case of U8G U47G C49A A69U, the yeast fitness is reported as ≤ 0.5.
In the case of U8G G25C G52C, the yeast fitness is reported as ≤ 0.5.
With U8C G25A A37C G68U the yeast fitness was ≤ 0.5.
In the case of U8C U32G C49G, the yeast fitness is reported as ≤ 0.5.
U8G G52A G67C gave a yeast fitness of 0.521.
For G9A C29U, the yeast fitness was 0.914.
For U8G A21C A43U U59A G63A, the yeast fitness was ≤ 0.5.
In the case of G9A C11U C29G, the yeast fitness is reported as 0.609.
